Screens deposited in PubChem BioAssay by several laboratories.
Most compounds without a hit are left out; they make up all but 12% or so of the library.
ABCB1 block = blocks JC-1 efflux by human ABCB1 transporter | 0.067% of 190,000 active | AID 1326 | CCRF-Adr cells, flow cytometry | inhibition, % at 6.6 µM; in the data active = inhibition above about 40%;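 note: higher value means more JC-1 retained so stronger ABCB1 efflux block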
Lmaj promast = reduces viability of Leishmania major promastigotes. resazurin fluorescence viability. inhibition, % at 10 µM. 9% of 200,000 active. AID 1063; in the data active = inhibition above about 50%;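 note: promastigotes grown with compound for 44 hours at 28 °C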
ABCG2 inh = human ABCG2 inhibition, ABCB1 as counter-screen. Q9UNQ0. inhibition, % at 6.6 µM. 0.1% of 190,000 active. IgMXP3 cells, JC-1 efflux, flow cytometry;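 active = inhibition above 80%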
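System: two drug-resistant human cell lines, ABCG2 and ABCB1; controls: nicardipine high and DMSO low controls; times: 10 min exposure at 25 °C with rotation, no wash; detection: flow cytometry of retained JC-1 fluorescence; read-out basis: percent efflux inhibition, scaled nicardipine 100% to DMSO 0%; doses: one concentration, 6.6 µM final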
WT yeast gro inh = growth inhibition of WT yeast, mitochondrial fusion screen; mitochondrial fusion phenotypic screen, WT strain; inhibition, % at 10 µM; 2.1% of 190,000 active; AID 1362; in the data active = inhibition above about 58%; tested in S. cerevisiae
RAM network inh = yeast RAM network inhibition; 1.8% of 190,000 active; inhibition, % at 50 µM; AID 868; S. cerevisiae dse1pr::URA3 reporter, 5-FOA growth OD615, 2 d; analog-sensitive cbk1-as2 kinase mutant strain;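 active = inhibition above a set limit, 3 SD over mean compound inhibition, cut at about 8.4% in these data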;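 note: inhibition rescues growth on 5-FOA so higher OD means more RAM inhibition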
Each line names hits and unclear results; the compound was inactive in the other large screens.

O=C(CNC(=O)C12CC3CC(CC(C3)C1)C2)N/N=C\c1ccccn1	none
CSc1cccc(NS(=O)(=O)c2ccc(F)cc2)c1	Lmaj promast 55
COCCNC(=O)/C(C#N)=C/c1cccc(/C=C(\C#N)C(=O)NCCOC)c1	Lmaj promast 99
CC(C)Nc1nnc(SCC(=O)Nc2ccc(F)cc2)s1	none
COc1ccc(-c2cc(=O)oc3cc(OCC(C)=O)ccc23)cc1	Lmaj promast 64
CCOc1ccc(-c2nnn(CC(=O)NCc3ccc(OC)cc3)n2)cc1OCC	none
O=C(/C=C/c1ccccc1)N1CCN(CCN2C(=O)c3cccc4cccc(c34)C2=O)CC1	Lmaj promast 99.7
COC(=O)C1=C(C)N(C)C(=S)NC1c1c(OC)ccc2ccccc12 (centres undefined)	none
CC(C)CC(=O)Nc1cccc(C(C)O)c1 (centres undefined)	none
CCOc1ccc(CC(=O)N2N=C(C)CC2(O)C(F)(F)F)cc1 (centres undefined)	none
Cc1cccc(CN2CCN(C(c3ccccc3)c3ccc(Cl)cc3)CC2)c1 (centres undefined)	Lmaj promast 63, WT yeast gro inh 66
Cc1[nH]nc2c1C(c1ccc(F)cc1)C(C#N)=C(N)O2 (centres undefined)	none
O=C(CSCC(=O)N1CCCCC1)Nc1nc(-c2ccc(Cl)s2)cs1	WT yeast gro inh 72
O=C(CSc1nnc(SCc2ccc(Cl)cc2)s1)N/N=C/c1c[nH]c2ccccc12	Lmaj promast 65
Cc1ccc(NC(=O)C(Nc2ccccc2)c2ccccc2)cc1 (centres undefined)	Lmaj promast 88.0
CCOc1ccc(NC(=O)COc2ccc(C(=O)NCCc3ccccc3)cc2)cc1	none
CC(C)(C)NC(=O)COc1ccc(CNCc2cccnc2)cc1	Lmaj promast 89
COCCNC(=O)/C(C#N)=C/c1ccc(O)c([N+](=O)[O-])c1	none
COCC(C)n1c(SCC(=O)NCCC2=CCCCC2)nc2ccccc2c1=O (centres undefined)	Lmaj promast 92
O=C(Nc1ccc(N2CCCCCC2)cc1)c1ccccc1Cl	Lmaj promast 57
CC(C)c1ccc(S(=O)(=O)c2cn(Cc3ccc(F)cc3)c3cc4c(cc3c2=O)OCO4)cc1	Lmaj promast 98.1
COc1ccc(C(=O)Nc2ccccc2C(=O)O)cc1Cl	Lmaj promast 67.2
O=c1c2ccccc2[nH]c(=S)n1C1CCCCC1	none (no result: ABCB1 block, ABCG2 inh)
c1ccc(NCc2cccnc2)cc1	none
COc1ccc(-c2cn3cccnc3n2)cc1NS(=O)(=O)c1ccccc1	none
CC(C)C(NC(=O)c1ccc(C(C)(C)C)cc1)C(=O)Nc1cccc(S(N)(=O)=O)c1 (centres undefined)	none
COc1ccc(C(CC(=O)Nc2nccs2)n2cccc2)cc1 (centres undefined)	none
COc1ccc(NC(=O)CN(c2ccc(C)cc2)S(C)(=O)=O)c(OC)c1	WT yeast gro inh 62.0
Cc1ccc(CCNc2ccc3ccccc3c2)cn1	none
COc1ccc(CN2CNc3nc4ccccc4n3C2)cc1	Lmaj promast 62.2
COc1cccc(NC(=S)N(CCCN2CCCC(C)C2)Cc2cccs2)c1 (centres undefined)	Lmaj promast 100
Nn1c(Cc2cccc3ccccc23)nnc1SCCOc1ccc(Br)cc1	WT yeast gro inh 68
CCOC(=O)C1(CCOC)CCN(C(C)CCc2ccc(OC)cc2)CC1 (centres undefined)	Lmaj promast 91
Cc1nc2ccc(C(=O)N3c4ccccc4CC3C)cc2s1 (centres undefined)	none
COc1ccc(C2=NN(C(=O)c3cccc([N+](=O)[O-])c3)C(c3cccc([N+](=O)[O-])c3)C2)cc1 (centres undefined)	Lmaj promast 53
Cc1cc(C)c(C#N)c(SCC(=O)NC(C)(C)C)n1	none
O=C(NCCc1ccccc1)c1n[nH]c2ccccc12	none
COc1cccc(Oc2nnnn2-c2ccccc2)c1	none
COc1ccccc1NC(=S)NCCN1CCOCC1	none
CCCCn1c(=O)[nH]c(=O)c2c1nc(-c1ccc(CC)c([N+](=O)[O-])c1)n2C	Lmaj promast 84
COc1ccc(-c2cn3cccnc3n2)cc1F	Lmaj promast 80
CN(C)CCNc1ncnc2c1cnn2-c1ccc(Cl)cc1	Lmaj promast 98
COc1ccc(C(=O)Nc2cccc3cccnc23)cc1OC	none
O=C(NCCOc1ccc(Cl)cc1)c1ccc2ccccc2n1	WT yeast gro inh 62
OC(CNCc1ccco1)COc1ccccc1 (centres undefined)	none
CCOCCCn1c(=S)[nH]c2cc(C(=O)NCC(OC)OC)ccc2c1=O	none
